Active and inactive are the calls of the source. No cut-off for these calls is given here.
Experiments:
SH-SY5Y [1] = assay: Neuroprotective activity against glutamate-induced cytotoxicity in human SH-SY5Y cells at 10 uM pretreated for 2 hrs followed by glutamate stimulation and measured after 24 hrs by MTT assay; assay type: functional, cell-based; conditions: time 26.0 hrs
Summary of the method: (§1)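 SH-SY5Y cells seeded at 5000 per well and grown 24 h. Pretreated 2 h with compound (2.5 or 10 μM, diluted in DMEM from 10⁻¹ M DMSO stock), then H₂O₂ 200 μM, glutamate 20 mM or aggregated Aβ1-42 15 μM for 24 h. MTT added for 4 h, formazan dissolved in DMSO, absorbance read at 492 nm. Viability relative to untreated control; mean ± SEM, n = 3.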

[2] = Hepatotoxicity in ICR mouse assessed as change in aspartate aminotransferase activity at 1 g/kg, ig administered daily for 14 days measured upto 36 hrs post-administration; assay type: toxicity; conditions: in vivo, po, 1000 mg/kg, 336 h, time 14 day
Summary of the method: (§2)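 Heparinized serum from ICR mice taken at 8, 22 and 36 h after oral compound or saline control; AST and ALT activities measured.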

SH-SY5Y [3] = assay: Neuroprotective activity against H2O2-induced cytotoxicity in human SH-SY5Y cells pretreated for 2 hrs followed by H2O2 stimulation and measured after 24 hrs by MTT assay; assay type: functional, cell-based; conditions: dose 2.5-10 µM, time 26.0 hrs; summary of the method: as §1
Cholinesterase [4] = target: Cholinesterase (Equus caballus, UniProt P81908); assay: Inhibition of equine serum BChE using butyrylthiocholine iodide as substrate preincubated for 5 mins followed by substrate addition and measured after 2 mins by DTNB-reagent based Ellman's method
Chain of Cholinesterase (Equus caballus, UniProt P81908) (P81908 whole entry): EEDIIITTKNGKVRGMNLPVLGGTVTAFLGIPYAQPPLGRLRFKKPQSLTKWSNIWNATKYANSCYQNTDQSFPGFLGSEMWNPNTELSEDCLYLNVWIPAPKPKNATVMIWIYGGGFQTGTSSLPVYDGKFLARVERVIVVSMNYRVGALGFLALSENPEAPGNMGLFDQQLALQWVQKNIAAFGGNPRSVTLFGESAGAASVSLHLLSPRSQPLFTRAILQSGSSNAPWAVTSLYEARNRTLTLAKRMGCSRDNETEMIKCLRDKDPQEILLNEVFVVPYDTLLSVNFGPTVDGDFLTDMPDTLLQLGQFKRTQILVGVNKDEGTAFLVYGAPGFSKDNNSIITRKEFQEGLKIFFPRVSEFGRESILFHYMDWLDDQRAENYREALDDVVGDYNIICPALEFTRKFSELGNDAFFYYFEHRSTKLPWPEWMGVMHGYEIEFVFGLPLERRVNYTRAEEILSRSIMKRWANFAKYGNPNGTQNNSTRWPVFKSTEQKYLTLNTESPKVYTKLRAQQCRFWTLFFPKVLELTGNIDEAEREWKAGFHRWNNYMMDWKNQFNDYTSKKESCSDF

Cholinesterase [5] = target: Cholinesterase (Homo sapiens, UniProt P06276); assay: Inhibition of human serum BChE using butyrylthiocholine iodide as substrate preincubated for 20 mins followed by substrate addition and measured after 2 mins by DTNB-reagent based Ellman's method
Chain of Cholinesterase (Homo sapiens, UniProt P06276) (P06276 whole entry): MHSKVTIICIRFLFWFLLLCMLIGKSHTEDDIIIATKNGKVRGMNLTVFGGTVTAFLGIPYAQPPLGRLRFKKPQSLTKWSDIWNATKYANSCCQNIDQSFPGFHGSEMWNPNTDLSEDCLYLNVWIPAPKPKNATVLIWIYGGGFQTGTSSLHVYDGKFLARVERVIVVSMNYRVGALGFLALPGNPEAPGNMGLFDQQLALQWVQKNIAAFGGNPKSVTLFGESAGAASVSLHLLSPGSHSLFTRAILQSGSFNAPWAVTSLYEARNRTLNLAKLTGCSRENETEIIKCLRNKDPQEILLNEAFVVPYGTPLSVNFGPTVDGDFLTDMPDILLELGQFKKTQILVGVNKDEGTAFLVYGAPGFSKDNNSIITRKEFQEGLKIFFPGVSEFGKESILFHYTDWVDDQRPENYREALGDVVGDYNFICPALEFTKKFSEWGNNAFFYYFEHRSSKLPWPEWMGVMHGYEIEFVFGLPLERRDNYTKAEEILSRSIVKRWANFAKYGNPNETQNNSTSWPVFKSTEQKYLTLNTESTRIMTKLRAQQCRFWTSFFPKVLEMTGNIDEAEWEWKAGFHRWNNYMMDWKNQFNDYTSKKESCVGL
Summary of the method: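 hBChE at 0.015 units/mL with DTNB in phosphate buffer pH 8.0, preincubated 20 min at room temperature with at least six concentrations (10⁻⁴−10⁻⁹). Butyrylthiocholine iodide (0.075 M solution) added; A412 read after 2 min at 25 °C. IC50 from % activity vs log concentration; triplicates in at least three runs.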

SH-SY5Y [6] = assay: Cytotoxicity against human SH-SY5Y cells assessed as survival rate at 100 uM incubated for 24 hrs by MTT assay; assay type: functional
Summary of the method: (§3)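 Cells seeded at 1 × 10⁴/well in DMEM with 10% FBS and left overnight, then given compound (DMSO stock diluted in DMEM) for 24 h at 37 °C. MTT added for 4 h, formazan dissolved in DMSO, absorbance read at 492 nm. Viability taken as OD treated/OD DMEM × 100%; IC50 from three independent experiments, mean SD.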

PC-12 [7] = assay: Cytotoxicity against rat PC-12 cells assessed as survival rate at 10 uM incubated for 24 hrs by MTT assay; assay type: functional; summary of the method: as §3
BV-2 [8] = assay: Cytotoxicity against mouse BV-2 cells assessed as survival rate at 100 uM incubated for 24 hrs by MTT assay; assay type: functional; summary of the method: as §3
HepG2 [9] = assay: Cytotoxicity against human HepG2 cells assessed as survival rate at 100 uM incubated for 24 hrs by MTT assay; assay type: functional; summary of the method: as §3
L02 = assay: Cytotoxicity against human L02 cells assessed as survival rate at 100 uM incubated for 24 hrs by MTT assay; assay type: functional; summary of the method: as §3
[10] = Acute toxicity in ICR mouse assessed as animal death at […]; conditions: in vivo, po, 1000 mg/kg, 336 h
[11] = Acute toxicity in ICR mouse assessed as abnormal behaviour at 1 g/kg, ig administered […]; conditions: in vivo, po, 1000 mg/kg
Summary of the method: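 Single dose of 1 g/kg given intragastrically on day 1 to overnight-fasted mice (15−18 g), suspended in 5% DMSO, 40% PEG 400, 55% saline. Male and female groups (n = 9), with vehicle controls. Death, daily behaviour and body mass followed over the next 2 weeks.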

[12] = Hepatotoxicity in ICR mouse assessed as change in alanine aminotransferase activity at 1 g/kg, ig administered daily for 14 days measured upto 36 hrs post-administration; assay type: toxicity; conditions: in vivo, po, 1000 mg/kg, 336 h, time 14 day; summary of the method: as §2
[13] = Hepatotoxicity in ICR mouse assessed as morphological changes in liver at 1 g/kg, ig administered daily for 14 days analysed after 22 hrs post-administration by hematoxylin and eosin staining based analysis; assay type: toxicity, tissue-based; conditions: in vivo, po, 1000 mg/kg, 336 h, time 14 day
Summary of the method: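 Liver from male mice taken 22 h after compound or vehicle; hematoxylin−eosin staining, viewed at ×100.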

[14] = Effective permeability of the compound in pH 7.4 PBS/EtOH (70:30) at 100 ug/ml incubated for 18 hrs by PAMPA-BBB assay; assay type: ADME; conditions: dose 100 µg/ml, read-out: Peff
Summary of the method: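 PAMPA-BBB with porcine brain lipid in dodecane (20 mg/mL) on PVDF filter. Donor holds compound at 100 μg/mL final (from 5 mg/mL DMSO stock) in PBS pH 7.4/EtOH 70:30; acceptor holds the same buffer. Incubated 18 h at 25 °C; donor and acceptor concentrations by UV at five wavelengths. Four wells, at least three runs, nine permeability standards; mean ± SD.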

SH-SY5Y [15] = assay: Neuroprotective activity against amyloid beta (1 to 42)-induced cytotoxicity in human SH-SY5Y cells at 2.5 uM pretreated for 2 hrs followed by amyloid beta (1 to 42) stimulation and measured after 24 hrs by MTT assay; assay type: functional, cell-based; conditions: time 26.0 hrs; summary of the method: as §1
SH-SY5Y [16] = assay: Neuroprotective activity against amyloid beta (1 to 42)-induced cytotoxicity in human SH-SY5Y cells at 10 uM pretreated for 2 hrs followed by amyloid beta (1 to 42) stimulation and measured after 24 hrs by MTT assay; assay type: functional, cell-based; conditions: time 26.0 hrs; summary of the method: as §1
BV-2 [17] = assay: Anti-inflammatory activity against mouse BV-2 cells assessed as blocked of LPS-induced increased ROS production by measuring green fluorescence preincubated for 1 hr by DCFH-DA staining based fluorescence microscopy; assay type: functional, cell-based
Summary of the method: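 BV2 cells seeded at 1 × 10⁴ per well and grown 24 h at 37 °C. Compounds at various concentrations for 1 h, then LPS 2.5 μg/mL for 24 h. Washed in PBS, loaded with DCFH-DA 5 μM (final) for 30 min, washed three times. Intracellular ROS taken as green fluorescence intensity by inverted fluorescence microscopy, exposure fixed at 10.2 ms.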

Mus musculus [18] = assay: Antialzheimer activity in ICR mouse assessed as reduction in scopolamine-induced cognitive impairment at 30 mg/kg, ig administered for 10 consecutive days by Morris water maze test; assay type: functional, organism-based; conditions: time 10.0 day
Summary of the method: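 Male ICR mice (8−10 weeks, 18−20 g), n = 8 per group. Compound at 15 or 30 mg/kg intragastric in DMSO/saline (10:90), given 30 min before scopolamine 3 mg/kg i.p., for 10 consecutive days; tacrine 15 mg/kg as reference. Morris water maze: 5 days of training, probe trial on day 6 with platform removed. Escape latency and trajectory recorded; mean ± SD.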

Mus musculus [19] = assay: Anti-alzheimer activity in amyloid beta(1 to 42)-induced ICR mouse model of cognitive impairment assessed as reduction in escape latency time at 15 mg/kg, ig administered at days 2 to 14 by Morris water maze test; assay type: functional
Summary of the method: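 Mouse model by icv oligomerized Aβ1-42 (10 μg/mouse, aggregated 24 h at 37 °C in saline) on day 1; 15 mg/kg ig on days 2−14, n = 8. Morris water maze training on days 9−13, probe trial day 14, escape latency and track recorded. Mean SD.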

Mus musculus [20] = assay: Anti-alzheimer activity in amyloid beta(1 to 42)-induced ICR mouse model of cognitive impairment assessed as simplification of trajectories at 15 mg/kg, ig administered at days 2 to 14 by Morris water maze test; assay type: functional, organism-based
Summary of the method: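 ICR mice, n = 8 per group. Aggregated Aβ1-42 (5 mM DMSO stock incubated 24 h at 37 °C in saline at 2 mg/mL) given 10 μg per mouse icv on day 1; saline icv for sham. Compound 15 mg/kg intragastric on days 2−14; donepezil reference. Morris water maze training days 9−13, probe trial day 14; tracks recorded; mean ± SD.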

Mus musculus [21] = assay: Anti-alzheimer activity in amyloid beta(1 to 42)-induced ICR mouse model of cognitive impairment assessed as enhanced alternation performance by measuring total number of arm entries at 15 mg/kg, ig administered at days 2 to 14 and measured on day 15 by Y-maze test; assay type: functional
Summary of the method: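 Oligomerized Aβ1-42 (10 μg per mouse, icv) given on day 1; saline icv for sham. Dosing 15 mg/kg ig on days 2−14 (donepezil as positive control), n = 8. Spontaneous alternation read on day 15 in a three-arm grey PVC Y maze, arms at 120°. Mean SD.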

[22] = Toxicity in ICR mouse assessed as increase in body weight administered for 14 days and measured daily; conditions: in vivo, 15 mg/kg, 336 h
[23] = Metabolic stability in human liver microsomes assessed as half life at 1 uM measured upto 45 mins in presence of NADPH by LC/MS/MS analysis; assay type: ADME, Microsome
Summary of the method: (§4)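 Human liver microsomes 0.5 mg/mL, compound 1 μM final, NADPH 2 mM, at 37 °C. Reactions stopped at 0, 5, 15, 30 and 45 min with acetonitrile containing imipramine internal standard. LC/MS/MS quantitation relative to 0 min; initial rates used for t1/2 and intrinsic clearance; ketanserin as assay control. Mean of two independent experiments.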

[24] = Metabolic stability in human liver microsomes assessed as intrinsic clearance at 1 uM measured upto 45 mins in presence of NADPH by LC/MS/MS analysis; assay type: ADME, Microsome; conditions: read-out: CLH; summary of the method: as §4
SH-SY5Y [25] = assay: Cytotoxicity against human SH-SY5Y cells assessed as reduction in cell viability incubated for 24 hrs by MTT assay; assay type: functional, cell-based; summary of the method: as §3
PC-12 [26] = assay: Cytotoxicity against rat PC-12 cells assessed as reduction in cell viability incubated for 24 hrs by MTT assay; assay type: functional, cell-based; conditions: PC-12, 24 h; summary of the method: as §3
HepG2 [27] = assay: Cytotoxicity against human HepG2 cells assessed as reduction in cell viability incubated for 24 hrs by MTT assay; assay type: functional, cell-based; conditions: HepG2, 24 h; summary of the method: as §3
SH-SY5Y [28] = assay: Cytotoxicity against human SH-SY5Y cells assessed as survival rate at 2.5 uM incubated for 24 hrs by MTT assay; assay type: functional; summary of the method: as §3
PC-12 [29] = assay: Cytotoxicity against rat PC-12 cells assessed as survival rate at 2.5 uM incubated for 24 hrs by MTT assay; assay type: functional; summary of the method: as §3

Nc1nonc1-c1nc2ccccc2n1CC(=O)Nc1cccc([N+](=O)[O-])c1
Activity (SH-SY5Y [1]): Active
Activity [2]: Non-Toxic
Activity (SH-SY5Y [3]): Dose-Dependent Effect
IC50 (Cholinesterase [4]): 31 nM
IC50 (Cholinesterase [5]): 25 nM
Activity (SH-SY5Y [6]): 82.67%
Activity (PC-12 [7]): 58.34%
Activity (BV-2 [8]): 94.23%
Activity (HepG2 [9]): 75.46%
Activity (L02): 87.01%
Activity [10]: Non-Toxic
Activity [11]: Non-Toxic
Activity [12]: Non-Toxic
Activity [13]: Non-Toxic
Papp at 18 h, 100 ug/ml [14]: 12.4 ×10⁻⁶ cm/s
Activity (SH-SY5Y [15]): Active
Activity (SH-SY5Y [16]): Active
Activity (BV-2 [17]): Active
Activity (Mus musculus [18]): Active
Activity (Mus musculus [19]): Active
Activity (Mus musculus [20]): Active
Activity (Mus musculus [21]): 68.67%
Activity [22]: Toxic
half-life at 1 µM [23]: 47.5 min
CLint scaled at 1 µM [24]: 36.6 mL/min/kg

Nc1nonc1-c1nc2ccccc2n1CC(=O)Nc1ccc(Br)c2ccccc12
Activity [2]: Non-Toxic
IC50 (Cholinesterase [4]): 6 nM
IC50 (Cholinesterase [5]): 32 nM
Activity (SH-SY5Y [6]): 62.37%
Activity (PC-12 [7]): 52.21%
Activity (BV-2 [8]): 55.66%
Activity (HepG2 [9]): 73.24%
Activity (L02): 86.55%
Activity [10]: Non-Toxic
Activity [11]: Non-Toxic
Activity [12]: Non-Toxic
Activity [13]: Non-Toxic
Papp at 18 h, 100 ug/ml [14]: 11.7 ×10⁻⁶ cm/s
Activity (Mus musculus [18]): Active
Activity (Mus musculus [19]): Active
Activity (Mus musculus [20]): Active
Activity (Mus musculus [21]): Active
Activity [22]: Toxic
half-life at 1 µM [23]: 32.2 min
CLint scaled at 1 µM [24]: 54 mL/min/kg

Cc1ccc2cc(NC(=O)Cn3c(-c4nonc4N)nc4ccccc43)ccc2n1
IC50 (SH-SY5Y [25]): 35100 nM
IC50 (PC-12 [26]): 91500 nM
Activity (BV-2 [8]): 59.79%
IC50 (HepG2 [27]): 17300 nM
Activity (L02): 61.49%

Nc1nonc1-c1nc2ccccc2n1CC(=O)Nc1cccc2ccccc12
IC50 (Cholinesterase [4]): 44 nM
IC50 (Cholinesterase [5]): 22 nM
Activity (SH-SY5Y [28]): 40.84%
Activity (PC-12 [29]): 44.44%
Activity (BV-2 [8]): 82.9%
IC50 (HepG2 [27]): 5050 nM
Activity (L02): 73.52%

From ChEMBL document CHEMBL5038583, “Highly Potent and Selective Butyrylcholinesterase Inhibitors for Cognitive Improvement and Neuroprotection” (J Med Chem, 2021)
